Reference: ChEMBL document CHEMBL1764953, “Discovery of orally active carboxylic acid derivatives of 2-phenyl-5-trifluoromethyloxazole-4-carboxamide as potent diacylglycerol acyltransferase-1 inhibitors for the potential treatment of obesity and diabetes” (J Med Chem, 2011)
In brackets after ≈: the same amount, converted by molar mass. Activity calls are given as the source filed them. The rule behind the calls is not given here.

Experiments:
[1] = Cmax in Hanover Wistar rat at 10 mg/kg, po by LC-MS/MS; assay type: ADME, organism-based; parameters: dose 10 mg/kg, route oral; conditions: in vivo
In short: (§1)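 Hanover Wistar rats (n = 3) with jugular/femoral cannulae, oral gavage of a 2 mg/mL suspension in 2% Klucel LF with 0.1% Tween 80; femoral-vein sampling, EDTA plasma, acetonitrile precipitation, LC-MS/MS (5.0–5000 ng/mL), noncompartmental analysis; F relative to 5 mg/kg iv; mean of n = 3.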

[2] = Extrapolated AUC in Hanover Wistar rat at 10 mg/kg, po; assay type: ADME, organism-based; parameters: dose 10 mg/kg, route oral; conditions: in vivo; in short: as §1
[3] = Oral bioavailability in Beagle dog at 10 mg/kg; assay type: ADME, organism-based, Canis lupus familiaris; conditions: in vivo
In short: (§2)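 Plasma extracted by acetonitrile precipitation and quantified by LC-MS/MS (5.0–5000 ng/mL); noncompartmental PK; bioavailability relative to 5 mg/kg iv; mean of n = 3.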

[4] = Cmax in diet-induced obese rat at 3 mg/kg, po administered once daily for 3 weeks; assay type: ADME, organism-based; parameters: dose 3 mg/kg, route oral; conditions: in vivo
Cytochrome P450 2D6 = Cytochrome P450 2D6 (Homo sapiens, UniProt P10635); assay: Inhibition of CYP2D6; assay type: ADME
Rattus norvegicus [5] = assay: Antiobesity activity in diet-induced obese rat assessed as reduction in body weight gain at 1 mg/kg, po administered once daily for 3 weeks; assay type: functional; parameters: scale not given: the % may be the effect or the level left
In short: (§3)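 Male DIO rats, 19 weeks old, on high fat diet for 12 weeks, dosed po once daily with Klucel (hydroxypropyl cellulose) suspension for 22 days; 10 rats per group. Body weight followed throughout; daily food intake recorded on days 1–3, 8, 9, 15 and 16, values averaged per group.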

Rattus norvegicus [6] = assay: Antiobesity activity in diet-induced obese rat assessed as reduction in plasma triglyceride levels at 3 mg/kg, po qd after 4 hrs challenged with corn oil relative to vehicle treated control; assay type: functional; parameters: scale not given: the % may be the effect or the level left
In short: (§4)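 Male DIO rats given 3 mg/kg po once daily for 1 week, with body weight gain followed. At study end, rats were fasted 4 h and challenged with corn oil 5 mL/kg; plasma triglycerides were measured 4 h later and compared with the vehicle group.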

[7] = Clearance in Hanover Wistar rat at 5 mg/kg, iv; assay type: ADME, organism-based; parameters: dose 5 mg/kg, route intravenous; conditions: in vivo
In short: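 Hanover Wistar rats (n = 3) cannulated in jugular and femoral veins, dosed iv 5 mg/kg via jugular vein as a solution in 2% DMA, 15% PEG400, 77% of 28% HPβCD in pH 7 PBS. Femoral-vein blood, EDTA plasma, acetonitrile precipitation, LC-MS/MS, noncompartmental analysis; mean of n = 3.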

[8] = Cmax in Beagle dog at 10 mg/kg, po by LC-MS/MS; assay type: ADME, organism-based, Canis lupus familiaris; parameters: dose 10 mg/kg, route oral; conditions: in vivo; in short: as §2
Rattus norvegicus [9] = assay: Antiobesity activity in diet-induced obese rat assessed as decrease in food intake at 3 mg/kg, po administered once daily for 3 weeks; assay type: functional; parameters: scale not given: the % may be the effect or the level left; in short: as §3
[10] = Cmax in diet-induced obese rat at 0.3 mg/kg, po administered once daily for 3 weeks; assay type: ADME, organism-based; parameters: dose 0.3 mg/kg, route oral; conditions: in vivo
[11] = target: T1, Diacylglycerol O-acyltransferase 1 (Homo sapiens, UniProt O75907); assay: Inhibition of human DGAT1 expressed in CHO-K1 cells after 1 hr using 14C palmitic acid
T1 sequence (O75907 whole entry): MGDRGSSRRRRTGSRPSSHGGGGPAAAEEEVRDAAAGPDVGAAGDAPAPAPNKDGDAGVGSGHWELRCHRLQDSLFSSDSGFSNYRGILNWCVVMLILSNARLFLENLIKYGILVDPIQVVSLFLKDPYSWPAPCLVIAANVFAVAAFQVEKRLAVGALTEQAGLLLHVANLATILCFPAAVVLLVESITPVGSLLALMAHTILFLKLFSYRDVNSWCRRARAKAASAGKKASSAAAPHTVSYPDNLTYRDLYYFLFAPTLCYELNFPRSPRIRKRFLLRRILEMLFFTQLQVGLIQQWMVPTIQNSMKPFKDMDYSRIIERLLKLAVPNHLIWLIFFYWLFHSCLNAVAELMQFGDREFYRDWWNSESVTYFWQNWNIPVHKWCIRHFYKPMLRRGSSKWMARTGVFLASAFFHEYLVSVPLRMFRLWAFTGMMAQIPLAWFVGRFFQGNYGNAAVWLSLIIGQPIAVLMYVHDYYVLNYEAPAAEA

Rattus norvegicus [12] = assay: Antidiabetic activity in diet-induced obese Sprague-Dawley rat assessed as effect on insulin level at 1 mg/kg, po administered once daily for 3 weeks measured after 30 mins by OGTT; assay type: functional, organism-based; parameters: dose 1 mg/kg
In short: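 DIO rats (n = 10/group) on high fat diet, dosed po once daily in Klucel suspension for 3 weeks. On day 21 an oral glucose challenge of 2 g/kg was given, and plasma insulin was measured at the 30 min time point.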

Rattus norvegicus [13] = assay: Antiobesity activity in diet-induced obese rat assessed as reduction in body weight gain at 3 mg/kg, po qd; assay type: functional; parameters: scale not given: the % may be the effect or the level left; in short: as §4
[14] = Half life in Beagle dog at 5 mg/kg, iv; assay type: ADME, organism-based, Canis lupus familiaris; parameters: dose 5 mg/kg, route intravenous; conditions: in vivo
In short: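 Plasma levels by protein precipitation with acetonitrile and LC-MS/MS (linear range 5.0–5000 ng/mL); noncompartmental analysis; mean of n = 3.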

[15] = Solubility of the compound at mp 217 degC; assay type: physicochemical
Rattus norvegicus [16] = assay: Antiobesity activity in diet-induced obese rat assessed as decrease in food intake at 0.3 mg/kg, po administered once daily for 3 weeks; assay type: functional; parameters: scale not given: the % may be the effect or the level left; in short: as §3
[17] = target: T1, Diacylglycerol O-acyltransferase 1; assay: Inhibition of human DGAT1 expressed in baculovirus infected insect cells after 1 hr using palmitoyl-1-14C-coenzyme A by phospholipid flashplate assay
Rattus norvegicus [18] = assay: Antidiabetic activity in diet-induced obese Sprague-Dawley rat assessed as insulin-mediated decrease in glucose level at 3 mg/kg, po administered once daily for 3 weeks OGTT; assay type: functional, organism-based; parameters: dose 3 mg/kg
In short: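 Male Sprague-Dawley DIO rats (n = 10/group), 550–650 g, reverse light/dark cycle, high fat diet from 7 weeks of age; dosed po once daily in Klucel suspension.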

hERG = hERG (Homo sapiens, UniProt Q12809); assay: Inhibition of human ERG-mediated current expressed in CHO cells by patch clamp method; assay type: cell-based; conditions: CHO cells expressing human ERG
In short: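 hERG-transfected CHO cells on automated whole-cell patch clamp at a holding potential of −80 mV; 1 s depolarizing pulse at 0.1 Hz; tail current measured at −40 mV. Sequence: 0.3% DMSO vehicle, three ascending log-interval concentrations up to 30 μM or the solubility limit, then 1 μM E-4031. At least 3 cells per compound; data normalized to vehicle and fitted with the Hill equation.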

hERG, sequence (Q12809 whole entry): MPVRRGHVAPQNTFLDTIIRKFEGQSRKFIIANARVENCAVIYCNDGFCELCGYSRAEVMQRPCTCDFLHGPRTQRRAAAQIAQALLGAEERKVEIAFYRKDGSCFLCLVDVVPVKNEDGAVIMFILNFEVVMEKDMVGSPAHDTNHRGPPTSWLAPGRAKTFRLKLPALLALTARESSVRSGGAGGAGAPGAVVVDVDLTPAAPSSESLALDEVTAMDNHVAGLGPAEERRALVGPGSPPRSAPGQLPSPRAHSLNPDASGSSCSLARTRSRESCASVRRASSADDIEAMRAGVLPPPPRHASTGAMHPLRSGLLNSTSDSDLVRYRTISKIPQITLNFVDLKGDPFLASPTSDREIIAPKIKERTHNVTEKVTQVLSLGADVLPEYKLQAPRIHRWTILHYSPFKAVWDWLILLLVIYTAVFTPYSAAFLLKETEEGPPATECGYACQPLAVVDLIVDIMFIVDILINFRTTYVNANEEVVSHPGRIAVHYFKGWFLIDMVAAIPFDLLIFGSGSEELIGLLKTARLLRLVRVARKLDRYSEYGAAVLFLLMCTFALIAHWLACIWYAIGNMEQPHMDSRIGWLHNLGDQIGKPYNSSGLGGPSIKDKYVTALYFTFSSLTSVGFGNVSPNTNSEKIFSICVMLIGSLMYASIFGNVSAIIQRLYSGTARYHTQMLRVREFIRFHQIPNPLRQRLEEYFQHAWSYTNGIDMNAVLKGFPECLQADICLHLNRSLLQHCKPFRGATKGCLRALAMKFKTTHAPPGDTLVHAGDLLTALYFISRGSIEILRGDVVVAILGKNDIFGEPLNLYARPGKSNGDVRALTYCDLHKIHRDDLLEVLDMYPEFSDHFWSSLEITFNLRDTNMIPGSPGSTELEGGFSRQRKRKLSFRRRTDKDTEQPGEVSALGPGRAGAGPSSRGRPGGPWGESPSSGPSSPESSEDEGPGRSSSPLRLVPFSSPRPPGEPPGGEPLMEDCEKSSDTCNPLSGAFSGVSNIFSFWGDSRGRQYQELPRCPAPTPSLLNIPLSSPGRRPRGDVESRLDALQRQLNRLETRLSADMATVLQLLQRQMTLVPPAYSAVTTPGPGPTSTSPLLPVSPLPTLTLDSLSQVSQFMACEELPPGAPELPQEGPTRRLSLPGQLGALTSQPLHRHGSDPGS
Cytochrome P450 2D6, sequence (P10635 whole entry): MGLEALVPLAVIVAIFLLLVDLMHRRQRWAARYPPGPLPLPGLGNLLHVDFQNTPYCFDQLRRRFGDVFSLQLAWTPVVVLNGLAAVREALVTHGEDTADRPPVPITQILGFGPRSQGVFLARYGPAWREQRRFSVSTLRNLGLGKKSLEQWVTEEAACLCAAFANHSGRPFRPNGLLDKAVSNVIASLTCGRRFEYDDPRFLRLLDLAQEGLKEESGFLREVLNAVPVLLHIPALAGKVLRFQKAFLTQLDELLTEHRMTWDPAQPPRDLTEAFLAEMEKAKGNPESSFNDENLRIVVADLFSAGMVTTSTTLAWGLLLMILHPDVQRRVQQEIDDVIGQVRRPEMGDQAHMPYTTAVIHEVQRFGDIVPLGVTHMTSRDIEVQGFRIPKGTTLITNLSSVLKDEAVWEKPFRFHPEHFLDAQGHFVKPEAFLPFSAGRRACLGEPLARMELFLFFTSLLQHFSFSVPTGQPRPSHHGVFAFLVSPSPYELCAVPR

O=C(Nc1ccc(C2CCN(C(=O)[C@H]3CC[C@H](C(=O)O)CC3)CC2)cc1)c1nc(-c2ccccc2)oc1C(F)(F)F
Cmax [1]: 34.8 µM
AUC [2]: 567 µM·h
bioavailability [3]: 33%
Cmax [4]: 15.1 µM
IC50 (Cytochrome P450 2D6): > 50000 nM
Activity (Rattus norvegicus [5]): 6%
Activity (Rattus norvegicus [6]): 85%
clearance [7]: 0.38 mL/min/kg
Cmax [8]: 4.7 µM
Activity (Rattus norvegicus [9]): 27%
Cmax [10]: 2 µM
EC50 [11]: 493 nM
Activity (Rattus norvegicus [12]): inactive
Activity (Rattus norvegicus [13]): 4%
half-life [14]: 5.3 h
solubility [15]: 15.4 µg/mL (≈ 27 µM)
Activity (Rattus norvegicus [16]): 17%
IC50 [17]: 57 nM
Activity (Rattus norvegicus [18]): Active
IC20 (hERG): 30000 nM
